Measured values published in ChEMBL document CHEMBL2311256, “Design and synthesis of biaryl aryl stilbenes/ethylenes as antimicrotubule agents” (Eur J Med Chem, 2013).
Active and inactive are the calls of the source. The calls are words filed in the database; no cut-off is given here.

Columns and labels:
A549 = assay: Cytotoxicity against human A549 cells after 48 hrs by MTT assay; type: functional, cell-based; settings: A549, 48 h
Summary of the method: (§1)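 Cells given 24 h settling, then 48 h continuous exposure to 1, 10, 100 and 1000 µM in triplicate wells. A549, SK-N-SH and HeLa grown in DMEM with 10% FBS; DU145 in MEM with non-essential amino acids, 1 mM pyruvate, insulin and 10% FBS; all at 37 °C, 5% CO2. Read-out was MTT (60 min, 37 °C), DMSO elution, 560 nm. IC50 = 50% absorbance reduction versus control, mean ± SD of three experiments.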

DU-145 = assay: Cytotoxicity against human DU145 cells after 48 hrs by MTT assay; type: functional, cell-based; settings: DU-145, 48 h; summary of the method: as §1
SK-N-SH = assay: Cytotoxicity against human SK-N-SH cells after 48 hrs by MTT assay; type: functional, cell-based; summary of the method: as §1
Bos taurus = organism: Bos taurus; assay: Inhibition of bovine brain tubulin polymerization at 5 uM by fluorescence assay
HeLa [1] = assay: Cytotoxicity against human HeLa cells after 48 hrs by MTT assay; type: functional, cell-based; summary of the method: as §1
HeLa [2] = assay: Antimitotic activity in human HeLa cells assessed as accumulation at G2/M phase at 10 uM after 24 hrs by flow cytometry analysis (reference value: 19.4%); type: functional
Summary of the method: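 Cells treated 24 h at 10 µM, trypsin-EDTA harvested, fixed in ice-cold 70% ethanol at 4 °C for 30 min, then stained 30 min in propidium iodide (0.2 mg) plus RNase A (2 mg) per 1 mL. DNA content of 20,000 events measured by flow cytometry, and the percentage of cells in G2/M quantified against untreated and DMSO controls.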

Tubulin (Homo sapiens) [3] = biological target: T1, Tubulin (Homo sapiens) (UniProt P68371+Q9H4B7+P0DPH7+P68366+Q13509+Q71U36+P04350+Q3ZCM7+P07437+P68363+Q9BQE3+Q6PEY2+Q13885+Q9BVA1+Q9BUF5); assay: Inhibition of tubulin polymerization in human HeLa cells assessed as tubulin cytoskeleton at 10 uM after 24 hrs by immunohistochemistry analysis; type: cell-based
Summary of the method: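 HeLa on coverslips treated 24 h at 10 µM, then fixed in 3.5% formaldehyde/PBS for 10 min and permeabilized with 0.5% Triton X-100/0.05% Tween-20. Blocked in 2% BSA, stained with anti-tubulin (1:200, 4 h, RT) and FITC anti-mouse secondary (1:500, 1 h), DAPI counterstain. Imaged by fluorescence microscopy; five fields of view.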

[4] = Inhibition of bovine brain tubulin polymerization by fluorescence assay; set-up: species or system Bos taurus
HeLa [5] = assay: Induction of cyclin B1 expression in human HeLa cells at 10 uM after 24 hrs by immunoblotting; type: functional, cell-based
Summary of the method: (§2)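 HeLa seeded at 1 × 10^5 cells/well and treated 24 h. Cells washed with PBS, lysed in 1X SDS sample buffer, run on SDS-PAGE and transferred to nitrocellulose. Blots probed with anti-cyclin B1 (1:1500) and HRP goat anti-rabbit secondary (1:5000), detected by enhanced chemiluminescence.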

Tubulin (Homo sapiens) [6] = biological target: T1, Tubulin (Homo sapiens); assay: Inhibition of tubulin polymerization in human HeLa cells assessed as tubulin soluble fraction at 10 uM after 24 hrs by immunohistochemistry analysis; type: cell-based
HeLa [7] = assay: Induction of cyclin B1 expression in human HeLa cells at 1 uM after 24 hrs by immunoblotting; type: functional, cell-based; summary of the method: as §2
Tubulin (Homo sapiens) [8] = biological target: T1, Tubulin (Homo sapiens); assay: Inhibition of tubulin polymerization in human HeLa cells assessed as tubulin polymerized fraction at 1 uM after 24 hrs by immunohistochemistry analysis; type: cell-based
Tubulin (Homo sapiens) [9] = biological target: T1, Tubulin (Homo sapiens); settings: HeLa, 1 uM

With `C=C(c1ccc(OC)cc1)c1cc(OC)c(OC)c(OC)c1-c1ccc(OC)cc1` the IC50 (A549) was 14 µM, the IC50 (DU-145) was 37 µM and the IC50 (SK-N-SH) was 75 µM. The inhibition (Bos taurus) was 40% and the IC50 (HeLa [1]) was 72 µM.
For `COc1ccc(/C=C/c2cc(OC)c(OC)c(OC)c2-c2ccc(F)c(F)c2)cc1`, the Activity (HeLa [2]) was 71.16%, the IC50 (A549) was 7.5 µM and the inhibition (Tubulin (Homo sapiens) [3]) was “Active”. It also gave an IC50 (DU-145) of 7.5 µM, an IC50 [4] of 9.2 µM and an IC50 (SK-N-SH) of 6.9 µM. For the same compound, the Activity (HeLa [5]) was “Active”, the inhibition (Bos taurus) was 55% and the IC50 (HeLa [1]) was 9.2 µM.
`COc1cc(/C=C/c2ccccc2)c(-c2ccccc2)c(OC)c1OC` gave an IC50 (A549) of 79 µM, an IC50 (DU-145) of 82 µM and an IC50 (SK-N-SH) of 63 µM. It also gave an inhibition (Bos taurus) of 41% and an IC50 (HeLa [1]) of 89 µM.
In the case of `C=C(c1ccccc1)c1cc(OC)c(OC)c(OC)c1-c1ccccc1`, the IC50 (A549) is reported as 17 µM, the IC50 (DU-145) is reported as 36 µM and the IC50 (SK-N-SH) is reported as 34 µM. The inhibition (Bos taurus) was 40% and the IC50 (HeLa [1]) was 42 µM.
In the case of `C=C(c1ccc(OC)cc1)c1cc(OC)c(OC)c(OC)c1-c1ccc(F)c(F)c1`, the Activity (HeLa [2]) is reported as 70.02%, the IC50 (A549) is reported as 6.5 µM and the inhibition (Tubulin (Homo sapiens) [3]) is reported as “Active”. The IC50 (DU-145) was 6.8 µM, the IC50 [4] was 11.2 µM and the IC50 (SK-N-SH) was 7.5 µM. For the same compound, the Activity (HeLa [5]) was “Active”, the inhibition (Bos taurus) was 53% and the IC50 (HeLa [1]) was 5.9 µM.
With `COc1ccc(/C=C/c2cc(OC)c(OC)c(OC)c2-c2ccc(Cl)cc2)cc1` the IC50 (A549) was 30 µM, the IC50 (DU-145) was 35 µM and the IC50 (SK-N-SH) was 15 µM. It also gave an inhibition (Bos taurus) of 26% and an IC50 (HeLa [1]) of 49 µM.
For `COc1ccc(/C=C/c2cc(OC)c(OC)c(OC)c2-c2ccc(C(C)(C)C)cc2)cc1`, the IC50 (A549) was 32 µM, the IC50 (DU-145) was 45 µM and the IC50 (SK-N-SH) was 30 µM. The inhibition (Bos taurus) was 33% and the IC50 (HeLa [1]) was 28 µM.
Compound `COc1cc(/C=C/c2ccc(C)cc2)c(-c2ccccc2)c(OC)c1OC` has an IC50 (A549) of 54 µM, an IC50 (DU-145) of 101 µM and an IC50 (SK-N-SH) of 31 µM. It also gave an inhibition (Bos taurus) of 47% and an IC50 (HeLa [1]) of 45 µM.
`C=C(c1ccc(OC)cc1)c1cc(OC)c(OC)c(OC)c1-c1ccccc1` gave an IC50 (A549) of 22 µM, an IC50 (DU-145) of 8 µM and an IC50 (SK-N-SH) of 31 µM. For the same compound, the inhibition (Bos taurus) was 49% and the IC50 (HeLa [1]) was 11 µM.
In the case of `COc1ccc(/C=C/c2cc(OC)c(OC)c(OC)c2-c2ccc(F)c(C)c2)cc1`, the IC50 (A549) is reported as 18 µM, the IC50 (DU-145) is reported as 23 µM and the IC50 (SK-N-SH) is reported as 19 µM. The inhibition (Bos taurus) was 48% and the IC50 (HeLa [1]) was 17 µM.
In the case of `COc1ccc(/C=C/c2cc(OC)c(OC)c(OC)c2-c2ccc3ccccc3c2)cc1`, the IC50 (A549) is reported as 14 µM, the IC50 (DU-145) is reported as 32 µM and the IC50 (SK-N-SH) is reported as 16 µM. The inhibition (Bos taurus) was 50% and the IC50 (HeLa [1]) was 13 µM.
In the case of `C=C(c1ccc(OC)cc1)c1cc(OC)c(OC)c(OC)c1-c1ccc(C(C)(C)C)cc1`, the IC50 (A549) is reported as 27 µM, the IC50 (DU-145) is reported as 39 µM and the IC50 (SK-N-SH) is reported as 24 µM. For the same compound, the inhibition (Bos taurus) was 23% and the IC50 (HeLa [1]) was 39 µM.
Work on `COc1ccc(/C=C/c2cc(OC)c(OC)c(OC)c2-c2ccc(OC)cc2)cc1` yielded an IC50 (A549) of 35 µM, an IC50 (DU-145) of 34 µM and an IC50 (SK-N-SH) of 36 µM. The inhibition (Bos taurus) was 20% and the IC50 (HeLa [1]) was 19 µM.
Compound `C=C(c1ccc(OC)cc1)c1cc(OC)c(OC)c(OC)c1-c1ccc(Cl)cc1` has an IC50 (A549) of 29 µM, an IC50 (DU-145) of 33 µM and an IC50 (SK-N-SH) of 15 µM. The inhibition (Bos taurus) was 40% and the IC50 (HeLa [1]) was 30 µM.
Compound `C=C(c1ccc(OC)cc1)c1cc(OC)c(OC)c(OC)c1-c1ccc2ccccc2c1` has an IC50 (A549) of 15 µM, an IC50 (DU-145) of 46 µM and an IC50 (SK-N-SH) of 6 µM. For the same compound, the inhibition (Bos taurus) was 21% and the IC50 (HeLa [1]) was 35 µM.
In the case of `C=C(c1ccc(OC)cc1)c1cc(OC)c(OC)c(OC)c1-c1ccc2c(c1)OCO2`, the Activity (HeLa [2]) is reported as 73%, the inhibition (Tubulin (Homo sapiens) [6]) is reported as “Active” and the IC50 (A549) is reported as 5 µM. For the same compound, the inhibition (Tubulin (Homo sapiens) [3]) was “Active”, the IC50 (DU-145) was 6 µM and the IC50 [4] was 8.6 µM. For the same compound, the IC50 (SK-N-SH) was 6.1 µM, the Activity (HeLa [5]) was “Active” and the inhibition (Bos taurus) was 56%. It also gave an IC50 (HeLa [1]) of 5.4 µM.
Compound `C=C(c1ccc(Cl)cc1)c1cc(OC)c(OC)c(OC)c1-c1ccccc1` has an IC50 (A549) of 40 µM, an IC50 (DU-145) of 29 µM and an IC50 (SK-N-SH) of 25 µM. For the same compound, the inhibition (Bos taurus) was 51% and the IC50 (HeLa [1]) was 34 µM.
For `C=C(c1ccc(C(F)(F)F)cc1)c1cc(OC)c(OC)c(OC)c1-c1ccccc1`, the IC50 (A549) was 48 µM, the IC50 (DU-145) was 31 µM and the IC50 (SK-N-SH) was 13 µM. It also gave an inhibition (Bos taurus) of 49% and an IC50 (HeLa [1]) of 32 µM.
For `COc1ccc(/C=C/c2cc(OC)c(OC)c(OC)c2-c2ccc3c(c2)OCO3)cc1`, the Activity (HeLa [2]) was 73.02%, the inhibition (Tubulin (Homo sapiens) [6]) was “Active” and the IC50 (A549) was 6.3 µM. For the same compound, the inhibition (Tubulin (Homo sapiens) [3]) was “Active”, the IC50 (DU-145) was 7.3 µM and the IC50 [4] was 6.8 µM. The IC50 (SK-N-SH) was 8 µM, the Activity (HeLa [5]) was “Active” and the inhibition (Bos taurus) was 62%. For the same compound, the IC50 (HeLa [1]) was 8.7 µM.
With `C=C(c1ccc(C)cc1)c1cc(OC)c(OC)c(OC)c1-c1ccccc1` the IC50 (A549) was 35 µM, the IC50 (DU-145) was 28 µM and the IC50 (SK-N-SH) was 31 µM. For the same compound, the inhibition (Bos taurus) was 32% and the IC50 (HeLa [1]) was 28 µM.
With `CC(=O)O[C@H]1C(=O)[C@@]2(C)[C@H]([C@H](OC(=O)c3ccccc3)[C@]3(O)C[C@H](OC(=O)[C@H](O)[C@@H](NC(=O)c4ccccc4)c4ccccc4)C(C)=C1C3(C)C)[C@]1(OC(C)=O)CO[C@@H]1C[C@@H]2O` the Activity (HeLa [7]) was “Active” and the inhibition (Tubulin (Homo sapiens) [8]) was “Active”.
Work on `COc1ccc(/C=C/c2cc(OC)c(OC)c(OC)c2-c2ccccc2)cc1` yielded an IC50 (A549) of 36 µM, an IC50 (DU-145) of 51 µM and an IC50 (SK-N-SH) of 11 µM. The inhibition (Bos taurus) was 22% and the IC50 (HeLa [1]) was 26 µM.
With `COc1ccc(/C=C/c2cc(OC)c(OC)c(OC)c2-c2ccc(OC)c(OC)c2)cc1` the IC50 (A549) was 28 µM, the IC50 (DU-145) was 34 µM and the IC50 (SK-N-SH) was 42 µM. It also gave an inhibition (Bos taurus) of 33% and an IC50 (HeLa [1]) of 45 µM.
In the case of `COC(=O)Nc1nc2cc(C(=O)c3cccs3)ccc2[nH]1`, the inhibition (Tubulin (Homo sapiens) [9]) is reported as “Active”.
